Screening results from PubChem.
The list is not random: actives were taken first. Their share in the collection is about 3%.
NPY2 pot ag = potentiators or agonists of human neuropeptide Y receptor Y2 | 220,000 tested, 0.45% active | activation, % at 3.6 µM | cells expressing NPY-Y2, potentiator/agonist read-out | P49146; in the data active = activation above about 27%;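 note: cells stimulated with NPY near EC25 plus isoproterenol at EC100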
Target sequence (P49146 whole entry, looked up): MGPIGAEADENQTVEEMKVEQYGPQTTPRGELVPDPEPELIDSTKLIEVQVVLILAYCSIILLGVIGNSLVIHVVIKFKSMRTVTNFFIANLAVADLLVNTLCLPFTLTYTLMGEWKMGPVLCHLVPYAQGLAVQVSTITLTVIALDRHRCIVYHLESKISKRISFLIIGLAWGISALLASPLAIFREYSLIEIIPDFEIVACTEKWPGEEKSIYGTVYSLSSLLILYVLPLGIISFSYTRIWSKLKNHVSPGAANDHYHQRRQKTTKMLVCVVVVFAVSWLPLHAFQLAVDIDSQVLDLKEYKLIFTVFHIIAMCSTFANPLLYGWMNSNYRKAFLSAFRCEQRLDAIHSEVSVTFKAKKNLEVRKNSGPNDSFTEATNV
Wee1 stabilizer = human Wee1 degradation inhibition, primary screen; P30291; HeLa Luc-Wee1K328M stability, luciferase luminescence; 100% = proteasome inhibitor MG132 effect; reporter increase, % at 5 µM; 220,000 tested, 1.2% active; AID 1321;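 active = activation above the mean of all tested compounds plus 3 SD, set per screening run, cut at about 8.8% in these data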;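 note: cells exposed to compound for 20 h before luminescence read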
NPY1 pot ag = human NPY-Y1 potentiation or agonism, primary screen. P25929. NPY-Y1 expressing cells, potentiator/agonist activation. activation, % at 3.6 µM. 220,000 tested, 0.37% active. AID 1304; in the data active = activation above about 33%, passing the limit was not always enough;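 note: cells stimulated with NPY at EC10 then isoproterenol at EC100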
NPY Y2 blocker = antagonists of human neuropeptide Y receptor Y2 | NPY-Y2 expressing cells, antagonist mode | inhibition, % at 2.7 µM | 140,000 tested, 0.99% active; in the data active = inhibition above about 17%
Hsp70 activator = transcriptional activators of Hsp70; HeLa Hsp70 promoter luciferase reporter, luminescence; scaled: vehicle 0, proteasome-inhibitor control 100%; AID 1203; 200,000 tested, 0.04% active; activation, % at 10 µM;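 active = activation above the mean across all tested compounds plus 3 SD, cutoff set per campaign, cut at about 5.5% in these data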
NPY-Y1 antag = NPY-Y1 (human) receptor antagonism | HEK293-CNG Y1 cells, membrane potential fluorescence; NPY at EC95, then isoproterenol | inhibition, % at 3.6 µM | 200,000 tested, 1% active | P25929;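 active = inhibition above the campaign mean inhibition of all tested compounds plus 3 SD, cut at about 20% in these data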
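Benchmarks – high control isoproterenol alone, low control NPY with isoproterenol · Material – HEK293 Y1/CNG channel cell line · Times – dye 3 h, compound 60 min room temperature, stimulation 45 min · Probe or stimulus – NPY (25 nM), isoproterenol (1 µM), Ro 20-1724 (25 µM) · Evaluation – % inhibition of NPY effect · Signal – fluorescence, membrane potential probe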
Hits are given with their value; . = inactive; / = no result given.

SMILES	NPY2 pot ag	Wee1 stabilizer	NPY1 pot ag	NPY Y2 blocker	Hsp70 activator	NPY-Y1 antag
Cc1ccc(NC(=O)C(C)OC(=O)c2ccc(NS(=O)(=O)c3ccc(F)c(F)c3)cc2)cc1 (stereo not given)	.	.	.	.	.	.
COc1ccccc1NC(=O)Nc1c(C)nn(C)c1C	.	.	.	/	.	.
Cc1cc(C)cc(N(CC(=O)NCCSc2ccccn2)S(=O)(=O)c2ccccc2)c1	.	.	.	.	.	.
O=C(NCc1cccs1)C1CC(=O)N(c2ccc(Cl)cc2)C1 (stereo not given)	.	.	.	/	.	.
O=S(=O)(c1ccccc1)N1CCCC1c1cccs1 (stereo not given)	.	10	.	/	/	/
O=C(Nc1ccc(Cl)cc1)N1CCc2ccccc2C1	.	9.7	.	/	.	.
COC(=O)c1ccc(NC(=O)CNC(=O)C2CCCCC2)c(C)c1	.	10.2	.	.	.	.
C/C(=N\NC(=O)c1n[nH]c2c1CCC2)c1ccco1	.	9.3	.	/	/	/
Cc1ccc(NCc2nnc(SCC(=O)O)n2Cc2ccccc2)cc1Cl	.	.	.	/	.	.
c1csc(COc2ccccc2CNC2CCCCC2)c1	.	.	.	31	.	23
O=C(NCc1cccnc1)C(=O)NCC1OCCN1S(=O)(=O)c1ccc(F)cc1 (stereo not given)	.	9.2	.	.	.	.
CCn1c(NCc2cccc(OC)c2OC)nc2ccccc21	.	.	.	.	.	.
CCCC(C)NC(=O)COc1ccc(S(=O)(=O)N2CCCC2)cc1 (stereo not given)	.	.	.	/	.	.
CCCC1/C(=N/O)CC(c2ccccc2)NC1c1ccccc1 (stereo not given)	.	9.1	.	/	.	.
CCOCCCNCC(=O)Nc1ccc(S(=O)(=O)NC(C)CC)cc1 (stereo not given)	.	.	.	/	.	.
Fc1cccc(Cc2noc(CN3CCSCC3)n2)c1	.	.	.	/	.	.
O=C(Nc1cccc2ccccc12)c1nn(C23CC4CC(CC(C4)C2)C3)cc1[N+](=O)[O-]	.	.	.	.	.	.
CCCc1c(C)[nH]c2ccc(NC(C)=O)cc2c1=O	.	8.9	.	.	.	.
N=c1n(CCN2CCCCC2)c2ccccc2n1CC(O)c1ccc(Cl)c(Cl)c1 (stereo not given)	.	.	.	53.1	.	36.5
CSc1n[nH]c(=O)n1C1CCCCC1	.	.	.	/	/	/
CN1N=C2c3ccccc3CCCC2C1c1ccc(F)cc1 (stereo not given)	.	.	.	/	/	/
COc1cccc(CNC(=O)CCC2CCCN(C(=O)C3=CC(=O)CC(C)(C)O3)C2)c1 (stereo not given)	.	.	.	/	.	.
Cc1cccc(-n2c(SCC(N)=O)nc3c(c2=O)C2(CCCC2)Cc2ccccc2-3)c1	38.8	.	48.4	.	.	.
CCCOC(=O)c1ccc(Oc2cn[nH]c2-c2ccc(OC)cc2O)cc1	.	.	.	.	.	.
O=CN1N=C(c2ccccc2)CC1c1ccccc1[N+](=O)[O-] (stereo not given)	.	.	.	.	.	.
SMILES	NPY2 pot ag	Wee1 stabilizer	NPY1 pot ag	NPY Y2 blocker	Hsp70 activator	NPY-Y1 antag
CCc1ccc(OCc2nnc(SCCN3CCOCC3)n2C)cc1	.	.	.	.	.	.
Cc1ccc(-c2cc(C(F)(F)F)n3ncc(C(=O)N4CCN(C)CC4)c3n2)cc1	.	9.2	.	.	.	.
CCN(CC)c1ccc(-c2nnc(SCC(=O)Nc3ccccc3C#N)n2-c2ccccc2)cc1	.	.	.	.	.	.
CC1CCCc2sc3nc(NCc4ccco4)n4ncnc4c3c21 (stereo not given)	.	.	.	28	.	39
O=C(NCc1n[nH]c(=S)n1-c1cccc(C(F)(F)F)c1)c1ccc(S(=O)(=O)N2CCCC2)cc1	.	.	.	/	.	.
Cc1c(-c2nc(N)nc(Nc3ccccc3)n2)oc2ccccc12	.	10.0	.	.	.	.
COc1ccc(OC)c(C(=O)CSc2nccc(-c3ccc(Br)cc3)n2)c1	.	.	.	.	.	.
Cc1nn(C2CCS(=O)(=O)C2)c(Cl)c1/C=C/C(=O)OCC(N)=O (stereo not given)	.	.	.	/	/	/
CCOC(=O)c1nnn(-c2nonc2N)c1-c1ccc(Br)cc1	.	9.5	.	/	.	.
O=C(c1ccc(S(=O)(=O)N2CCCC2)cc1)N(Cc1ccco1)C1CCS(=O)(=O)C1 (stereo not given)	.	.	.	/	/	/
CC(C)CNC(=O)/C=C/c1cccs1	.	.	.	.	.	.
COc1ccc(/C=C/C(=O)c2ccoc2)cc1	.	13	.	.	.	.
COc1cccc(C(=O)Nc2cccc3c2ccc2cccn23)c1	.	.	.	/	.	.
CC1CCN(S(=O)(=O)c2cccc(C(=O)N(Cc3ccccc3)c3ccccn3)c2)CC1	.	.	.	/	.	21.7
O=C(/C(=C\c1ccccc1)c1nc2ccccc2[nH]1)c1ccc(Cl)cc1	.	.	.	.	.	.
Cc1cc(C(=O)Nc2ccc(S(=O)(=O)N3CCCC3)cc2)no1	.	.	.	/	.	.
Cc1onc(-c2ccccc2)c1C(=O)N1CCCN(C(=O)c2c(-c3ccccc3)noc2C)CC1	.	.	.	.	.	.
CC(=O)Nc1cc2c(cc1C(C)=O)OCCO2	.	9.0	.	.	.	.
O=S(=O)(Nc1ccccc1N1CCCCC1)c1ccc(F)cc1F	.	.	.	/	.	.
COc1ccc(C2=Nc3cccc4cccc(c34)N2)cc1	.	.	.	.	.	.
CN(C)S(=O)(=O)N1CCC(c2ccc(F)cc2)C(COc2ccc3c(c2)OCO3)C1 (stereo not given)	.	.	.	27.7	.	43.6
COc1cccc(C(=O)NC(c2ccccc2)C2CCCC2)c1 (stereo not given)	.	.	.	/	.	22
Cc1ccc(-c2c3c(=O)n(C)c(=O)n(C)c3cn2Cc2cccnc2)cc1	.	24	.	.	.	.
Cc1ccc(C(=O)c2cc([N+](=O)[O-])ccc2N2CCOCC2)cc1C	.	.	.	.	.	.
Cc1[nH]nc(Nc2ccc(Br)cc2)c1[N+](=O)[O-]	.	9.2	.	/	/	/
SMILES	NPY2 pot ag	Wee1 stabilizer	NPY1 pot ag	NPY Y2 blocker	Hsp70 activator	NPY-Y1 antag
O=C(COc1ccc2ccccc2c1CN1CCOCC1)N1CCc2ccccc21	.	.	.	27.6	.	21.8
COc1ccc(/C=C/C(=O)c2ccc(O)cc2)cc1	.	.	.	/	.	.
CCN(CC)CC(=O)N1c2ccccc2CCc2ccc(NC(=O)c3cc(OC)c(OC)c(OC)c3)cc21	.	.	.	/	/	/
Cc1ccc(S(=O)(=O)N(Cc2cc3cccc(C)c3[nH]c2=O)c2ccccc2)cc1	.	9.1	.	.	.	.
Cc1ccc(C(=O)N/C(=C\c2ccc(Br)cc2)c2nc(=S)[nH][nH]2)cc1	.	.	47	.	.	.
CCN(CC)c1ccc(NC(=O)c2ccccc2F)cc1	.	9.2	.	.	.	.
CCC(C)(C)NC(=O)C(c1cccn1C)N(Cc1ccc(OC)cc1)C(=O)Cn1nnc2ccccc21 (stereo not given)	.	.	.	52.7	.	52.0
CC(=O)OC(C)CS(=O)(=O)c1ccccc1 (stereo not given)	.	.	.	/	.	.
